Screens as filed in PubChem.
The list is not random: actives were taken first. Their share in the collection is about 1.9%.
DDE Tn7 FP inh – inhibitors of Tn7 peptide binding to human fibrin DD(E) | FP displacement of FITC-Tn7 peptide from fibrin DD(E); 0% = median of compound wells per plate | actives 0.13% (n = 370,000) | P02675 | inhibition, % at 8.3 µM;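 active means inhibition above the mean of compounds falling within the control limits plus 3 SD of them, cut at about 14% in these data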
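Test system: human clot-derived fibrin DD(E) complex / Quantity: 2 µM final DD(E) protein / Incubation: 10 min plus 3 h, room temperature / Measured by: fluorescence polarization / Benchmarks: high control of 10 µM Aha-Tn7 peptide / Replicates: singlicate testing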
MBD2 inh – MBD2-methylated oligo binding inhibition; inhibition, % at 4.4 µM; Q9UBB5; actives 0.31% (n = 370,000); TR-FRET, MBD2 binding to methylated oligonucleotide; in the data active means inhibition above about 13%
TDP2 absorb – blocks human TDP2 phosphodiesterase activity; recombinant TDP2, T5PNP hydrolysis, p-nitrophenol absorbance 415 nm; actives 0.34% (n = 370,000); inhibition, % at 12.8 µM;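 active means inhibition above the mean of all tested compounds plus 3 SD, set per campaign, cut at about 25% in these data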
Target sequence (O95551 whole entry, looked up): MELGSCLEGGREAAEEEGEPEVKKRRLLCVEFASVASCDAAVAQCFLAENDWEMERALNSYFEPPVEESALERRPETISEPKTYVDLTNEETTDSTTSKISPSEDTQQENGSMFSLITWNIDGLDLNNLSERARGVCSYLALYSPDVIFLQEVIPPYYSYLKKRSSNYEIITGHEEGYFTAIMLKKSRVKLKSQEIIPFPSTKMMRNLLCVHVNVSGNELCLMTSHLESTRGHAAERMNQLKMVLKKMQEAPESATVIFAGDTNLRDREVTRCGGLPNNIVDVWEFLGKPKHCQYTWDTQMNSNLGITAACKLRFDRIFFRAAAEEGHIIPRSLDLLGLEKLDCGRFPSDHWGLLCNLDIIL
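Evaluation: % inhibition relative to enzyme-containing and enzyme-free wells. Material: recombinant human TDP2. Benchmarks: enzyme-free and DMSO wells. Timing: enzyme reaction with compound for 2 h at 37 °C. Compound dosing: 12.8 µM only. Measured by: p-Nitrophenol epi absorbance. Reagent: T5PNP substrate at 5 mM, a TopII-DNA adduct mimic. Replication: single well per compound.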
DDE Tn6 FP inh – inhibitors of Tn6 peptide binding to human fibrin DD(E); Fibrin DD(E) TRITC-Tn6 fluorescence polarization displacement; inhibition, % at 8.3 µM; actives 0.21% (n = 370,000); AID 720509;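 active means inhibition above a per-campaign cutoff: mean of compounds within control limits plus 3 SD, cut at about 15% in these data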
UHRF1 binding – blocks human UHRF1 binding to methylated DNA | Q96T88 | UHRF1 binding to methylated oligo, TR-FRET | inhibition, % at 4.4 µM | actives 0.75% (n = 370,000); in the data active means inhibition above about 21%;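 further: UHRF1 SRA domain binding a hemimethylated CpG hairpin DNA probe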
LEDGF integ inh – blocks HIV-1 LEDGF/p75-dependent DNA integration. TR-FRET IN-LEDGF/p75 DNA integration, Eu/Cy5. inhibition, % at 3.7 µM. actives 0.64% (n = 370,000). AID 743269;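 active means inhibition above the screen-wide mean plus 3 SD, cut at about 13% in these data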;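 further: signal is the Cy5 over europium emission ratio at 671 and 618 nm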
IN multimer up – HIV-1 integrase multimerization activation, counter-screen; AID 1053131; activation, % at 7.7 µM; shares compounds with LEDGF integ inh; TR-FRET HIV-1 integrase multimerization, biochemical; actives 17% (n = 2,000); in the data active means activation above about 8.9%
TR-FRET interf – counter-screen for LEDGF/p75 integration inhibitors: TR-FRET optical interference; shares compounds with LEDGF integ inh; TR-FRET optical interference counterscreen, HIV-1 IN multimerization; inhibition, % at 7.7 µM; 2,000 tested, under 10 active;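 active means inhibition above the mean over all tested compounds plus 3 SD, which no compound reached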
LEDGF integ conf – confirmation of HIV-1 LEDGF/p75-dependent integration inhibitors | shares compounds with LEDGF integ inh | actives 36% (n = 2,000) | TR-FRET LEDGF/p75-dependent HIV-1 integration, biochemical | inhibition, % at 3.7 µM; in the data active means inhibition above about 14%
Numbers stand for hits; – = inactive; · = no result shown.

SMILES	DDE Tn7 FP inh	MBD2 inh	TDP2 absorb	DDE Tn6 FP inh	UHRF1 binding	LEDGF integ inh	IN multimer up	TR-FRET interf	LEDGF integ conf
O=[N+]([O-])c1ccc(N2CCOCC2)c2c1no[n+]2[O-]	–	–	–	–	–	14	–	–	–
NN=C1C(Cl)=C(Cl)C(Cl)=C1Cl	–	–	–	–	40	22	–	–	–
CCN(CC)c1ccc(/C=C2\C(=O)NC(=O)N(Cc3ccco3)C2=O)cc1	–	–	–	–	66	71	–	–	54
O=c1[nH]c(=O)n(Cc2ccco2)c(O)c1C=NCc1ccco1	–	–	–	–	–	15	–	–	–
CCc1ccccc1N1C(=O)/C(=C/c2ccc(N3CCN(C)CC3)o2)C(=O)NC1=S	–	–	–	–	–	17	–	–	14
CCOC(=O)CC[C@@H]1CC[C@]2(CCCN(Cc3ccncc3)C2)O1	–	–	–	–	–	–	·	·	·
Cc1cc(/C=C2\C(=O)NC(=O)N(c3ccc(F)cc3)C2=O)c(C)n1-c1cccc(C(=O)O)c1	–	–	–	–	–	–	·	·	·
CCOC(=O)CNC(=O)N1Cc2ccccc2-n2nncc2C1	–	–	–	–	–	–	·	·	·
O=C1NC(=O)N(Cc2ccccc2)C(=O)/C1=C\c1ccco1	–	–	–	–	–	–	·	·	·
CC(=O)O/C(=C1\CC2C3CC=C4CC(OC(C)=O)CCC4(C)C3CCC2(C)C1=O)C(F)(F)F (stereo not drawn)	–	–	–	–	–	–	·	·	·
CN1OC[C@@H]2CN[C@H](c3ccc(Br)cc3)C[C@@H]21	–	–	–	–	–	–	·	·	·
CC(C)(C)n1nnnc1C(c1cccc2ccccc12)N1CCC2(CC1)C(=O)NCN2c1ccccc1 (stereo not drawn)	–	–	–	–	–	–	·	·	·
CCc1nc2ccccc2c(=O)n1-c1ccccc1OC	–	–	–	–	–	25	–	–	–
COc1ccccc1CN1CCN(C(=O)COc2cccc(C)c2)CC1	–	–	–	–	–	–	·	·	·
COc1c(OP2(=S)OCC(C)(C)CO2)cnn(C2CCCCC2)c1=O	–	–	–	–	–	–	·	·	·
C=CCN1C(=O)NC(=O)/C(=C/c2ccoc2)C1=O	–	–	–	–	28	14	–	–	42
C=CC12CN(C)C3C4COC(CC41)C1(C(=O)Nc4ccccc41)C32 (stereo not drawn)	–	–	–	–	–	–	·	·	·
CCc1nn2c(=O)c(F)c(N3CCNCC3)nc2s1	–	–	–	–	–	–	·	·	·
CCCCC(=O)N/N=C/c1c(O)n(Cc2ccco2)c(=O)[nH]c1=O	–	–	–	–	–	27	–	–	–
CC(C)n1c(=O)c(C=Nc2ccc(S(N)(=O)=O)cc2)c(O)n(Cc2ccco2)c1=O	–	–	–	–	–	17	–	–	–
Cc1cc(/C=C2\C(=O)NC(=O)N(c3ccccc3F)C2=O)c(C)n1-c1cc(C(=O)O)cc(C(=O)O)c1	–	–	–	–	52	40	14	–	39
C=C(C)CC1(CC)C(=O)NC(=S)NC1=O	–	–	–	–	–	20	–	–	–
C[C@H](CO)N1C[C@H](C)[C@@H](CN(C)C(=O)Oc2ccccc2)OCc2cnnn2CCCC1=O	–	–	–	–	–	–	·	·	·
CN(c1ccc(O)cc1)c1ccc([N+](=O)[O-])c2nonc12	–	–	–	–	–	–	·	·	·
C[C@]12CCC3C(CC[C@H]4C[C@H](N)CC[C@]34C)C1CC[C@H]2O (stereo partly drawn)	–	–	–	–	–	21	–	–	–
C=CCC1(CC)C(=O)NC(=S)NC1=O	–	–	–	–	–	–	·	·	·
